CSC inhib = cancer stem cell inhibition; cancer stem cell-like cells viability, luminescence; inhibition, % at 7.5 µM; 300,000 compounds, 1.1% hits; AID 2717; in the data active means inhibition above about 75%; tested in HMLE shEcad cells
H9c2 TAG inh = reduces triacylglycerol accumulation in H9c2 cells; AID 651582; 230,000 compounds, 0.66% hits; inhibition, % at 12.5 µM; Nile Red lipid (TAG) fluorescence; cells loaded with 200 µM oleic acid;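 active means pattern-corrected inhibition of lipid staining of at least 50% with the nuclear-stain viability signal not falling by more than 50%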
Calb FLC = affects C. albicans growth with fluconazole | C. albicans CaCi-2 (fluconazole-resistant clinical isolate) + fluconazole, Alamar Blue growth, 48 h | growth inhibition, % (no concentration beside the values) | 300,000 compounds, 0.57% hits;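 active means growth inhibition above about 58% in most replicates, limit read from the data, passing the limit was not always enough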;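 further: all wells also contain fluconazole at 8 µg/ml as a sub-toxic cotreatment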
A1 inh = inhibitors of the anti-apoptotic protein A1, read as caspase activation; MEF A1-2A-BIM cells, Caspase-Glo 3/7 luminescence, 3 h; percent of clofoctol response, vehicle zero; caspase activation, % (concentration not given with the values); AID 2462; 330,000 compounds, 0.066% hits;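 active means over half of replicate activation scores above 10%, or exactly half above 10 with the replicate mean above 10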
Beta apoptosis = beta cell apoptosis inhibition | AID 435005 | protection from apoptosis, % (test concentration not listed) | INS-1E cytokine-induced death, ATP luminescence, 48 h; percent of positive-control rescue, neutral wells zero | 300,000 compounds, 0.8% hits;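 active means Every replicate reaches about 75%, or at least half do and their mean reaches it too, limit read from the data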;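 further: higher means more ATP so stronger rescue from cytokine killing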
T cruzi inh = blocks replication of Trypanosoma cruzi; 300,000 compounds, 1.4% hits; inhibition, % (test concentration not listed); T. cruzi beta-gal in NIH3T3, luminescence, 90 h;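 active means mean inhibition across valid replicates above about 55%, limit read from the data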;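 further: signal also drops with host cell toxicity which is not excluded here; higher percent means less beta-gal luminescence so fewer parasites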
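Assay system: NIH/3T3 fibroblasts plus reporter T. cruzi. Amount: NIH/3T3 cells, 5,000 per well. Buffer or medium: DMEM, 2% fetal bovine serum. Doses: compound pinned at 50 nL/well, DMSO. Schedule: ≥90 h infection period, 3 h prior cell attachment. Signal: luminescent β-galactosidase signal after 60 min lysis. Read-out: parasite load inhibition, %.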
Large screens that a line does not name were inactive. An excerpt weighted towards active compounds, which were near 3.1% of everything screened.

Oc1ccc(CNc2ccccc2)c2cccnc12	Beta apoptosis 105
O=C1CCN(Cc2ccccc2)S(=O)(=O)c2c(F)cc(F)cc21	none (no result: Calb FLC, T cruzi inh)
CCCCc1nnc(NC(=O)C(C)Sc2nc(N)cc(=O)[nH]2)s1 (stereo unspecified)	Calb FLC 76 (no result: H9c2 TAG inh)
COc1ccc(C(C(=O)NC(C)(C)C)N(Cc2ccco2)C(=O)CCC(=O)Nc2ccccn2)cc1 (stereo unspecified)	none (no result: H9c2 TAG inh)
Cc1cc(C(=O)N(C)CC2CCCN(CCc3ccc(F)cc3)C2)c(C)o1 (stereo unspecified)	T cruzi inh 56
CCCC(=O)Nc1nc2ccc(OCC)cc2s1	none
Cc1cccc(C)c1OCC(=O)Nc1ccc2c(c1)C(=O)NC2=O	none
CC(=O)Nc1ccc(NC(=O)c2nc(S(=O)(=O)Cc3cccc(C)c3)ncc2Cl)cc1	CSC inhib 91 (no result: H9c2 TAG inh)
COc1ccc2c(c1OC)C(=O)N1C2SC(C)(C)[C@H]1C(=O)NCC(C)C (stereo partly specified)	none (no result: H9c2 TAG inh)
CC(=O)Nc1ccc2nc(NC(=O)c3ccc([N+](=O)[O-])s3)sc2c1	T cruzi inh 56 (no result: H9c2 TAG inh)
CCN1c2ccccc2NC2N=C(OC)C(c3ccccc3)C21 (stereo unspecified)	Beta apoptosis 111 (no result: H9c2 TAG inh)
CCOC(=O)c1ccc(Nc2nc(C)cc(C)n2)cc1	none (no result: H9c2 TAG inh)
O=C(CN1CCC(Cc2ccccc2)CC1)NC(=O)NCc1ccccc1	none (no result: H9c2 TAG inh)
COC(=O)C(Cc1cnc(Cl)s1)(C(=O)OC)c1ccc([N+](=O)[O-])cc1[N+](=O)[O-]	T cruzi inh 56.7
COc1ccc2oc3ccccc3c(=O)c2c1	none
O=C(N/N=C/c1cc(Br)ccc1OC(=O)c1ccc(Br)cc1)c1ccncc1	Calb FLC inconclusive, Beta apoptosis 91.9 (no result: CSC inhib, H9c2 TAG inh)
CC(C)=CCc1c(-c2ccc(O)cc2O)oc2cc3c(c(O)c2c1=O)C=CC(C)(C)O3	none (no result: H9c2 TAG inh)
N#Cc1ccccc1S(=O)(=O)N1CCN(C(=O)Cc2coc3cc(O)ccc23)CC1	none (no result: Calb FLC, T cruzi inh)
C/C(=N\NC(=O)c1cc(C)nc2ccccc12)c1ccncc1	none (no result: CSC inhib)
COc1ccccc1C(=O)NC(=Nc1nc2ccccc2o1)NC(=O)c1ccccc1OC	T cruzi inh 71
CCn1c(SCc2ccc(OC)c(F)c2)nc2ccccc2c1=O	none (no result: CSC inhib, H9c2 TAG inh)
COc1ccc(CCn2c(SCCN3CCCCC3)nc3ccccc3c2=O)cc1OC	T cruzi inh 67 (no result: H9c2 TAG inh)
S=C(NC1CCCCC1)N1CCn2cccc2C1c1cccnc1 (stereo unspecified)	T cruzi inh 55
Nc1c(C(=O)NCc2ccco2)nnn1Cc1ccccc1	none
O=c1cnnc(N/N=C/c2ccccn2)[nH]1	CSC inhib 120, Calb FLC 95, Beta apoptosis 106
CCC(=O)N1c2ccc(S(=O)(=O)N3CCN(c4ccc([N+](=O)[O-])cc4)CC3)cc2CC1C (stereo unspecified)	Beta apoptosis 92 (no result: H9c2 TAG inh)
Cc1noc(C)c1COc1ccc(C(=O)NCC(c2c(F)cccc2Cl)N(C)C)cc1 (stereo unspecified)	none (no result: CSC inhib, Calb FLC, A1 inh, Beta apoptosis, T cruzi inh)
O=C(CSc1cccc[n+]1[O-])NC1CCCCC1	A1 inh 8.3 (no result: Calb FLC, T cruzi inh)
COc1ccc(C(=O)Nc2ccccc2C(=O)Nc2ccccc2C(=O)O)cc1	Calb FLC 80.5
COc1cccc(/C=N/NC(=O)C[n+]2ccccc2)c1O	none (no result: H9c2 TAG inh)
Cc1cccc(-n2cc(-c3ccccc3)c3c(N4CCOCC4)ncnc32)c1	CSC inhib 104.9
Cc1csc(SCC(=O)N(C)C2CCS(=O)(=O)C2)n1 (stereo unspecified)	none (no result: CSC inhib, Calb FLC, A1 inh, Beta apoptosis, T cruzi inh)
CCc1ccc(C2=NNC(=Nc3cccc(S(=O)(=O)N(C)C)c3)SC2)cc1	Beta apoptosis 120
Cc1onc(C(=O)Nc2sc3c(c2C#N)CCCC3)c1[N+](=O)[O-]	Calb FLC 82.0
C#CCOCCOCCOCCNc1nc(N2CCN(C(=O)CCCCCCCCCCNC(=O)[C@H](CCCN=C(N)N)n3cc(C[C@@H](C)CC)nn3)CC2)nc(N2CCN(C(=O)CCCCCCCCCCNC(=O)[C@@H]([C@H](C)CC)n3cc(CCCCCN)nn3)CC2)n1	CSC inhib 167.9, Beta apoptosis 106.9 (no result: H9c2 TAG inh, Calb FLC, T cruzi inh)
COc1ccc2c(c1)C(=O)[C@H](O)[C@@H](c1ccc(OC)c(Br)c1)O2	CSC inhib 108.3, Beta apoptosis 109.4 (no result: H9c2 TAG inh)
O=C1c2ccccc2OC2(C=Cc3ccccc3O2)N1Cc1ccccc1 (stereo unspecified)	none (no result: CSC inhib)
CCOc1ccc2nc(NC(=S)N(C)C)sc2c1	Calb FLC 104 (no result: CSC inhib, A1 inh)
CN(c1ccc(OCC(=O)OCC(=O)Nc2ccccc2)cc1)S(=O)(=O)c1cccs1	none (no result: H9c2 TAG inh)
